Data from ChEMBL document CHEMBL1149096 (J Med Chem, 2004).
Several values for one entry are separate records, joined by “and”; a condition that tells them apart may be missing. Equal entries are not always repeated. Activity calls are given as the source filed them.

Key:
[1] = biological target: T1, Kappa-type opioid receptor (Cavia porcellus, UniProt P41144); assay: Binding affinity at Opioid receptor kappa 1 by displacement of [3H]U-69593 in guinea pig brain membranes; type: cell membranes, Membrane
T1 sequence (P41144 whole entry): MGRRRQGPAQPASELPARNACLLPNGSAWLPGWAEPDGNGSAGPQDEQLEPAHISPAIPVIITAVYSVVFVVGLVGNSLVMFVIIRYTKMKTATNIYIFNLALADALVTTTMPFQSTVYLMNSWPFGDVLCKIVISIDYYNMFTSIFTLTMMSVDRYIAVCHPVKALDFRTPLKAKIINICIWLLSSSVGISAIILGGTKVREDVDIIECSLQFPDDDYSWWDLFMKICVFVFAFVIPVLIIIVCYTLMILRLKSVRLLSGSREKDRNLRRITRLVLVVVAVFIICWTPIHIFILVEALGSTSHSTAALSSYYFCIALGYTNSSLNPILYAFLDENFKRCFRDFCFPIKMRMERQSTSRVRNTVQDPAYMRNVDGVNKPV

Mu-type opioid receptor [2] = biological target: Mu-type opioid receptor (Rattus norvegicus, UniProt P33535); assay: Binding affinity at Opioid receptor mu 1 by displacement of [3H]DAMGO in rat brain membrane; type: cell membranes
Chain of Mu-type opioid receptor (Rattus norvegicus, UniProt P33535) (P33535 whole entry): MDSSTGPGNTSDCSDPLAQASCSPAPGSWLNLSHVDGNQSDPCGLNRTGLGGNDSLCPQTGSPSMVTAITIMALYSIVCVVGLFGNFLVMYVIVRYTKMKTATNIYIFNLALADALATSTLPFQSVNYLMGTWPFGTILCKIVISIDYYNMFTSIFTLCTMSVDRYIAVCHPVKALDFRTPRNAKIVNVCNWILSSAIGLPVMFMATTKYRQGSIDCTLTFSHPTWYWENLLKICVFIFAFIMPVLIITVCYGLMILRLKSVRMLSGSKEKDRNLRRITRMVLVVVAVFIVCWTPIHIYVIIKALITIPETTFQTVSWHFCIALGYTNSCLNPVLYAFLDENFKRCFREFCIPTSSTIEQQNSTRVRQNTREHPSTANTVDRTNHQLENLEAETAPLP

Mu-type opioid receptor [3] = biological target: T2, Mu-type opioid receptor (Cavia porcellus, UniProt P97266); assay: Agonistic activity towards Opioid receptor mu 1 was determined in [35S]GTP-gamma-S, binding assay in guinea pig caudate; g = not active as an agonist; type: functional
T2 sequence (P97266 whole entry): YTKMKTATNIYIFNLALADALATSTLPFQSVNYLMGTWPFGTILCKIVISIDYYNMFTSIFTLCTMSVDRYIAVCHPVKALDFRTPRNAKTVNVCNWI
Procedure, shortened: (§1)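 Guinea pig caudate membranes (10-20 µg protein) incubated 3 h at 22 °C in Tris-HCl pH 7.4 containing 100 mM NaCl, 10 mM MgCl2, 1 mM EDTA, 100 µM GDP and 0.05-0.1 nM [35S]GTP-γ-S, then filtered and counted. Nonspecific binding defined with 10 µM GTP-γ-S. Site isolation used CTAP, nor-BNI, NTI or TIPP. […] Three experiments pooled; logistic fit.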

[4] = biological target: Delta-type opioid receptor (Mus musculus) (UniProt P32300); assay: Agonist activity by the maximum response towards opioid receptor delta 1 induced contractions in mouse vas deferens (MVD) smooth muscle contraction assays; type: functional, tissue-based
Chain of Delta-type opioid receptor (Mus musculus) (P32300 whole entry): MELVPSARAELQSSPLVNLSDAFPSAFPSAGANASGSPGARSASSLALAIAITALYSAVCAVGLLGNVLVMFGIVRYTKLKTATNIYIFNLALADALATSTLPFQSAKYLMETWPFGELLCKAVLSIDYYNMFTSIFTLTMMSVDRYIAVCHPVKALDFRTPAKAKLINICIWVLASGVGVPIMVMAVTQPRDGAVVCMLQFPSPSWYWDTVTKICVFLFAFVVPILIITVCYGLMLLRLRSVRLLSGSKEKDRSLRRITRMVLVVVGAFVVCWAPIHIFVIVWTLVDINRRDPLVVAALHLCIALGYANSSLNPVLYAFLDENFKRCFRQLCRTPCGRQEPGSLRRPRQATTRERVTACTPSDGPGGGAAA
Procedure, shortened: (§2)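 Electrically stimulated MVD (male ICR mice, 25-40 g) and GPI longitudinal muscle myenteric plexus strips (male Hartley guinea pigs, 250-500 g). Baths held 37 °C oxygenated Krebs bicarbonate (Mg-free for MVD), tension 1 g GPI / 0.5 g MVD. Stimulation 0.1 Hz, 0.4 ms pulses (2 ms MVD), supramaximal voltage. […] IC50 from two to four tissues by nonlinear least squares.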

[5] = biological target: T1, Kappa-type opioid receptor; assay: Agonistic activity towards Opioid receptor kappa 1 was determined in [35S]GTP-gamma-S, binding assay in guinea pig caudate; g = not active as an agonist; type: functional; procedure, shortened: as §1
[6] = biological target: Delta-type opioid receptor (Rattus norvegicus, UniProt P33533); assay: Binding affinity at opioid receptor delta 1 by displacement of [3H]DADLE in rat brain membrane; type: cell membranes
Chain of Delta-type opioid receptor (P33533 whole entry): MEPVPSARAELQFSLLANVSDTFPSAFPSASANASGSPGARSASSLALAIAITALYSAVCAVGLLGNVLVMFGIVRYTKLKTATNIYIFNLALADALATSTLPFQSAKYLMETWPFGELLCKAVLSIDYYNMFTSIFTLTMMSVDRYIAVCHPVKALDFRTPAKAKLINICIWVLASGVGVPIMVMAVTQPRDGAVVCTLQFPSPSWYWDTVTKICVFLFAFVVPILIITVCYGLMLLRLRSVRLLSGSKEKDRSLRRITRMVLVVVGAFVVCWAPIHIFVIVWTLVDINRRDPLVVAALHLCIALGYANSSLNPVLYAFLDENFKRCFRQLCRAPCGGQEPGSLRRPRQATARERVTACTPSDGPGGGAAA

Mus musculus [7] = species: Mus musculus; assay: Antinociceptive effect was determined by the ability to exhibit 80% reduction of naloxone induced sensitivity; Yes; type: functional, organism-based
Mu-type opioid receptor [8] = biological target: T2, Mu-type opioid receptor; assay: Inhibitory concentration for inhibition of Opioid receptor mu 1 induced contractions in guinea pig ileum (GPI) smooth muscle assays; type: functional, tissue-based
Procedure, shortened: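 Electrically stimulated MVD (male ICR mice, 25-40 g) and GPI longitudinal muscle myenteric plexus strips (male Hartley guinea pigs, 250-500 g). Baths held 37 °C oxygenated Krebs bicarbonate (Mg-free for MVD), tension 1 g GPI / 0.5 g MVD. Stimulation 0.1 Hz, 0.4 ms pulses (2 ms MVD), supramaximal voltage. IC50 from two to four tissues by nonlinear least squares.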

Cavia porcellus [9] = species: Cavia porcellus; assay: Selectivity given as ratio of kappa receptor to delta receptor
Mu-type opioid receptor [10] = biological target: T2, Mu-type opioid receptor; assay: Apparent binding affinity of compound was determined by antagonism towards Opioid receptor mu 1 in [35S]GTP-gamma-S, binding assay in guinea pig caudate; type: functional
[11] = biological target: Delta-type opioid receptor (Mus musculus) (UniProt P32300); assay: Agonist activity by the max response towards opioid receptor delta 1 induced contractions in mouse vas deferens (MVD) smooth muscle contraction assays; type: functional, tissue-based; procedure, shortened: as §2
[12] = biological target: T1, Kappa-type opioid receptor; assay: Apparent binding affinity of compound was determined by antagonism towards Opioid receptor kappa 1 in [35S]GTP-gamma-S, binding assay in guinea pig caudate; type: functional
[13] = biological target: Opioid receptors; mu & delta (Rattus norvegicus) (UniProt P33533+P33535); assay: Selectivity given as ratio of mu receptor to delta receptor; type: protein assay
Chain of Opioid receptors; mu & delta (Rattus norvegicus) (P33533 whole entry, looked up): as the sequence (P33533 whole entry) above
Chain of Opioid receptors; mu & delta (Rattus norvegicus) (P33535 whole entry, looked up): as the sequence (P33535 whole entry) above

Mu-type opioid receptor [14] = biological target: T2, Mu-type opioid receptor; assay: Agonistic activity towards Opioid receptor mu 1 was determined in [35S]GTP-gamma-S, binding assay in guinea pig caudate; type: functional; procedure, shortened: as §1
Mus musculus [15] = assay: Analgesic activity was calculated at time of peak drug effect when administered (icv) in mouse warm-water tail withdrawal assay; type: functional
Procedure, shortened: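 Male ICR mice dosed icv (5 µL; water or 100% DMSO) under light ether anaesthesia. 55 °C warm-water tail withdrawal read at 10-180 min, cutoff 10 s. %MPE = 100 × (test − control)/(cutoff − control). A50 and 95% CI taken at peak effect by linear regression.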

[16] = biological target: T1, Kappa-type opioid receptor; assay: Agonistic activity towards Opioid receptor kappa 1 was determined in [35S]GTP-gamma-S, binding assay in guinea pig caudate; type: functional; procedure, shortened: as §1
[17] = biological target: Mu-type opioid receptor (Cavia porcellus) (UniProt P97266); conditions: Ileum, filed as agonist
Chain of Mu-type opioid receptor (Cavia porcellus) (P97266 whole entry): as the sequence (P97266 whole entry) above

[18] = biological target: Delta-type opioid receptor (Mus musculus) (UniProt P32300); conditions: Vas deferens
[19] = biological target: Mu-type opioid receptor (Cavia porcellus) (UniProt P97266); conditions: Ileum
[20] = biological target: Mu-type opioid receptor (Cavia porcellus) (UniProt P97266); conditions: Ileum, filed as agonist; remark: listed apart in the source
Mus musculus [21] = species: Mus musculus; assay: Antinociceptive effect was determined at 100 nM in mouse; type: functional
[22] = biological target: T1, Kappa-type opioid receptor; assay: Inhibitory concentration required for 50% inhibition of antagonism towards Opioid receptor kappa 1 in [35S]GTP-gamma-S, binding assay in guinea pig caudate; type: functional
Cavia porcellus [23] = species: Cavia porcellus; conditions: Ileum, filed as agonist
[24] = biological target: Delta-type opioid receptor (Mus musculus) (UniProt P32300); conditions: Vas deferens; filed as agonist
Mu-type opioid receptor [25] = biological target: T2, Mu-type opioid receptor; assay: Antagonism of compound towards Opioid receptor mu 1 was determined using PL-017 in guinea pig ileum (GPI) smooth muscle contraction assays; d = agonist effect was observed; type: functional, tissue-based
[26] = biological target: Mu-type opioid receptor (Cavia porcellus) (UniProt P97266)
[27] = biological target: Delta-type opioid receptor (Mus musculus) (UniProt P32300); conditions: Vas deferens; filed as agonist; remark: listed apart in the source
[28] = biological target: Delta-type opioid receptor (Mus musculus) (UniProt P32300); conditions: Vas deferens; filed as agonist; remark: listed apart in the source
Mus musculus [29] = species: Mus musculus; assay: Antinociceptive effect was determined by the ability to exhibit 80% reduction of naloxone induced sensitivity; No; type: functional, organism-based

Compound: C=CCN1C[C@H](C)N([C@H](c2ccc(C(=O)N(CC)CC)cc2)c2cccc(OC)c2)C[C@H]1C [SNC-80]
- Ki [1]: 8760 nM
- Ki (Mu-type opioid receptor [2]): 8070 nM

Compound: Oc1ccc2c3c1O[C@H]1c4[nH]c5ccccc5c4C[C@@]4(O)[C@@H](C2)N(CC2CC2)CC[C@]314 [NALTRINDOLE]
- Ki [1]: 75 nM
- EC50 (Mu-type opioid receptor [3]): Not Active
- Response [4]: 16% and 18%
- EC50 [5]: Not Active
- Ki [6]: 1.6 nM

Compound: CN1CC[C@]23c4c5ccc(O)c4O[C@H]2c2ncccc2C[C@@]3(O)[C@H]1C5
- Activity (Mus musculus [7]): Active
- IC50 (Mu-type opioid receptor [8]): 523 nM
- Ratio (Cavia porcellus [9]): 15
- EC50 [5]: Not Active
- Ki (Mu-type opioid receptor [10]): > 1000 nM
- Response [11]: 49%
- Ki [12]: > 1000 nM
- Ratio [13]: 0.4
- EC50 (Mu-type opioid receptor [14]; read-out: EC50): 3000 nM
- A50 (Mus musculus [15]): 67.1 nM

Compound: CN1CC[C@]23c4c5ccc(O)c4O[C@H]2c2ncc(-c4ccc(Br)cc4)cc2C[C@H]3[C@H]1C5
- Activity (Mus musculus [7]): Active
- IC50 (Mu-type opioid receptor [8]): 666 nM
- Ratio (Cavia porcellus [9]): 18
- EC50 (Mu-type opioid receptor [3]; read-out: EC50): 3220 nM
- Response [4]: 44%
- Ki (Mu-type opioid receptor [10]): > 1000 nM
- EC50 [16]: Not Active
- Ke [17]: Agonist
- Ratio [13]: 40
- Ke [18]: 20 nM
- A50 (Mus musculus [15]): 47.2 nM

Compound: Oc1ccc2c3c1O[C@H]1c4ncc(-c5ccccc5)cc4C[C@@]4(O)[C@@H](C2)N(CC2CC2)CC[C@]314
- Ratio (Cavia porcellus [9]): 20
- Response [4]: 4.7%
- Ratio [13]: 16
- Ke [19]: 43 nM
- Ke [18]: 3.7 nM

Compound: Oc1ccc2c3c1O[C@H]1c4ncc(-c5ccc(Cl)cc5)cc4C[C@H]4[C@@H](C2)N(CC2CC2)CC[C@]314
- Ke [20]: Agonist
- IC50 (Mu-type opioid receptor [8]): 109 nM
- Ratio (Cavia porcellus [9]): 2.3
- EC50 (Mu-type opioid receptor [3]): Not Active
- EC50 [5]: Not Active
- Ki (Mu-type opioid receptor [10]): 9.2 nM
- Response [11]: 7.9%
- Ratio [13]: 24
- Ke [18]: 6 nM

Compound: C[C@@H](NC(=O)[C@@H](N)Cc1ccc(O)cc1)C(=O)NCC(=O)N(C)[C@@H](Cc1ccccc1)C(=O)NCCO [DAMGO]
- Ki [1]: 5820 nM
- Ki [6]: 469 nM

Compound: Oc1ccc2c3c1O[C@H]1c4ncc(-c5ccc(Cl)cc5)cc4C[C@@]4(O)[C@@H](C2)N(CC2CC2)CC[C@]314
- IC50 (Mu-type opioid receptor [8]): 163 nM
- EC50 (Mu-type opioid receptor [3]): Not Active
- Response [4]: 21%
- EC50 [5]: Not Active
- Ki (Mu-type opioid receptor [10]): 7.8 nM
- Activity (Mus musculus [21]): 21%

Compound: CN1CC[C@]23c4c5ccc(O)c4O[C@H]2c2ncc(-c4ccc(Cl)c(Cl)c4)cc2C[C@H]3[C@H]1C5
- Ki [22]: 4770 nM
- IC50 (Mu-type opioid receptor [8]): 447 nM
- Ke (Cavia porcellus [23]): Agonist
- Ratio (Cavia porcellus [9]): 75
- EC50 (Mu-type opioid receptor [3]; read-out: EC50): 1310 nM
- Ki (Mu-type opioid receptor [10]): > 1000 nM
- EC50 [16]: Not Active
- Ke [24]: Agonist
- Activity (Mus musculus [21]): 44%
- Ratio [13]: 25

Compound: CN1CC[C@]23c4c5ccc(O)c4O[C@H]2c2ncc(-c4ccc(Br)cc4)cc2C[C@@]3(O)[C@H]1C5
- Ki [1]: 432 nM
- Ratio (Cavia porcellus [9]): 108
- Ki (Mu-type opioid receptor [2]): 196 nM
- Ki [6]: 4 nM
- Ratio [13]: 49

Compound: COc1ccc2c3c1O[C@H]1c4ncc(-c5ccc(Br)cc5)cc4C[C@@]4(O)[C@@H](C2)N(C)CC[C@]314
- Ki [1]: 7370 nM
- Ratio (Cavia porcellus [9]): 320
- Ki (Mu-type opioid receptor [2]): 1890 nM
- Ki [6]: 23 nM
- Ratio [13]: 82

Compound: CN1CC[C@]23c4c5ccc(O)c4O[C@H]2c2ncc(-c4ccc(Cl)cc4Cl)cc2C[C@H]3[C@H]1C5
- Ke [20]: Agonist
- IC50 (Mu-type opioid receptor [8]): 724 nM
- Ratio (Cavia porcellus [9]): 366
- EC50 (Mu-type opioid receptor [3]; read-out: EC50): 225 nM
- Ki (Mu-type opioid receptor [10]): > 1000 nM
- EC50 [16]: Not Active
- Response [11]: 28.3%
- Activity (Mus musculus [21]): 40%
- Ratio [13]: 88
- Ke [18]: 5.02 nM

Compound: CN1CC[C@]23c4c5ccc(O)c4O[C@H]2c2ncc(-c4ccccc4)cc2C[C@H]3[C@H]1C5
- Activity (Mus musculus [7]): Active
- IC50 (Mu-type opioid receptor [8]): 98.7 nM
- EC50 (Mu-type opioid receptor [25]): 1030 nM
- Ratio (Cavia porcellus [9]): 43
- Ki (Mu-type opioid receptor [10]): > 1000 nM
- Ke [26]: inactive
- Ke [27]: Agonist
- Ki [12]: > 1000 nM
- Activity (Mus musculus [21]): 48%
- Ratio [13]: 13
- EC50 (Mu-type opioid receptor [14]): Not Active

Compound: Oc1ccc2c3c1O[C@H]1c4ncccc4C[C@@]4(O)[C@@H](C2)N(CC2CC2)CC[C@]314
- Ratio (Cavia porcellus [9]): 11
- Response [4]: 0%
- Ratio [13]: 1.9

Compound: COc1ccc2c3c1O[C@H]1c4ncc(-c5ccc(Cl)cc5)cc4C[C@@]4(O)[C@@H](C2)N(C)CC[C@]314
- Ki [1]: > 7100 nM

Compound: CN1CC[C@]23c4c5ccc(O)c4O[C@H]2c2ncc(-c4ccccc4)cc2C[C@@]3(O)[C@H]1C5
- Ke [28]: Agonist
- IC50 (Mu-type opioid receptor [8]): 211 nM
- Ratio (Cavia porcellus [9]): 124
- EC50 [5]: Not Active
- Ki (Mu-type opioid receptor [10]): > 1000 nM
- Activity (Mus musculus [29]): inactive
- Ke [17]: Agonist
- Ki [12]: > 1000 nM
- Activity (Mus musculus [21]): 64%
- Ratio [13]: 9
- EC50 (Mu-type opioid receptor [14]; read-out: EC50): 660 nM

Compound: CN1CC[C@]23c4c5ccc(O)c4O[C@H]2c2ncccc2C[C@H]3[C@H]1C5
- Ke [20]: Agonist
- IC50 (Mu-type opioid receptor [8]): 67.7 nM
- Ratio (Cavia porcellus [9]): 8
- EC50 [5]: Not Active
- Ki (Mu-type opioid receptor [10]): > 1000 nM
- Activity (Mus musculus [29]): inactive
- Ke [27]: Agonist
- Ki [12]: > 1000 nM
- Activity (Mus musculus [21]): 75%
- Ratio [13]: 1.6
- EC50 (Mu-type opioid receptor [14]; read-out: EC50): 3000 nM
